According to ChEMBL document CHEMBL5532690, “Antitubercular activity of 2-mercaptobenzothiazole derivatives targeting Mycobacterium tuberculosis type II NADH dehydrogenase” (RSC Med Chem, 2024):
≈ marks a conversion by molar mass, not a printed value. Calls of active or inactive are those of the source. No cut-off for these calls is given here.

How the values were obtained:
[1] = tested on: Mycobacterium tuberculosis; test: Inhibition of NDH-2 in Mycobacterium tuberculosis transformed with pMV762-Peredox-mCherry assessed as change in NADH/NAD+ ratio at 59.16 ug/ml incubated for 24 hrs by fluorimetric assay; settings: dose 59.16 µg/ml
[2] = tested on: Mycobacterium tuberculosis; test: Antitubercular activity against isoniazid and rifampicin resistant Mycobacterium tuberculosis mc2 8259 measured after 10 days by liquid broth microdilution assay; format: functional; settings: mc2 8259, 240 h, time 10 day
Procedure, shortened: (§1)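 Broth microdilution in 7H9 with glycerol, ADS and 0.05% tyloxapol, supplemented with L-methionine, L-leucine (50 mg L−1 each), L-arginine (200 mg L−1) and D-pantothenate (24 mg L−1). Inoculum was diluted to OD600 0.005 (1.0 × 10^6 CFU ml−1) and added to two-fold serial dilutions. After 10 days at 37 °C, MIC was the lowest concentration without visible turbidity.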

[3] = tested on: Mycobacterium tuberculosis; test: Antitubercular activity against rifampicin-resistant Mycobacterium tuberculosis mc2 8247 measured after 10 days by liquid broth microdilution assay; format: functional; settings: mc2 8247, 240 h, time 10 day; procedure, shortened: as §1
[4] = tested on: Mycobacterium tuberculosis; test: Antitubercular activity against isoniazid-resistant Mycobacterium tuberculosis mc2 8243 measured after 10 days by liquid broth microdilution assay; format: functional; settings: mc2 8243, 240 h, time 10 day; procedure, shortened: as §1
[5] = tested on: Mycobacterium tuberculosis; test: Inhibition of NDH-2 in Mycobacterium tuberculosis transformed with pMV762-Peredox-mCherry incubated for 24 hrs by fluorimetric assay
Procedure, shortened: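 Peredox-mCherry reporter Mtb was grown in supplemented 7H9 to OD600 0.4–0.6 and inoculated onto compounds, then held at 37 °C for 24 h. Fluorescence was read at ex 400/em 510 nm and ex 587/em 615 nm. The green/red ratio was taken as NADH/NAD+. Triplicates; one-way ANOVA with Dunnett's test.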

[6] = tested on: Mycobacterium tuberculosis; test: Inhibition of NDH-2 in Mycobacterium tuberculosis transformed with pMV762-Peredox-mCherry assessed as change in NADH/NAD+ ratio at 2.5 ug/ml incubated for 24 hrs by fluorimetric assay; settings: dose 2.5 µg/ml

| Structure (SMILES) | inhibition [1] | MIC90 [2] | MIC90 [3] | MIC90 [4] | inhibition [5] | inhibition [6] |
| --- | --- | --- | --- | --- | --- | --- |
| C=C(C)[C@H]1Cc2c(ccc3c2O[C@@H]2COc4cc(OC)c(OC)cc4[C@@H]2C3=O)O1 [ROTENONE] | Active | – | – | – | – | – |
| NNC(=O)c1ccncc1 [ISONIAZID] | – | > 128 µg/mL | 0.25 µg/mL (≈ 1.82 µM) | > 128 µg/mL | – | – |
| O=C(CSc1nc2ccccc2c(=O)[nH]1)NC1CCCCC1 | – | 0.125 µg/mL (≈ 0.394 µM) | 0.25 µg/mL (≈ 0.788 µM) | 0.125 µg/mL (≈ 0.394 µM) | – | – |
| CC(C)c1ccc2nc(SCC(=O)NC3CCCCC3)sc2c1 | – | 4 µg/mL (≈ 11.5 µM) | 4 µg/mL (≈ 11.5 µM) | 4 µg/mL (≈ 11.5 µM) | Active | – |
| CC(C)/N=c1\cc2n(-c3ccc(Cl)cc3)c3ccccc3nc-2cc1Nc1ccc(Cl)cc1 [CLOFAZIMINE] | – | – | – | – | – | inactive |
| O=C(CSc1nc2c(Br)cc(F)cc2s1)NC1CCCCC1 | – | 8 µg/mL (≈ 19.8 µM) | 4 µg/mL (≈ 9.92 µM) | 8 µg/mL (≈ 19.8 µM) | – | – |
| CO[C@H]1/C=C/O[C@@]2(C)Oc3c(C)c(O)c4c(O)c(c(/C=N/N5CCN(C)CC5)c(O)c4c3C2=O)NC(=O)/C(C)=C\C=C\[C@H](C)[C@H](O)[C@@H](C)[C@@H](O)[C@@H](C)[C@H](OC(C)=O)[C@@H]1C [RIFAMPIN] | – | > 128 µg/mL | > 128 µg/mL | 0.12 µg/mL (≈ 0.146 µM) | – | – |
| Cc1cc(C)c2nc(SCC(=O)NC3CCCCC3)sc2c1 | – | 4 µg/mL (≈ 12 µM) | 8 µg/mL (≈ 23.9 µM) | 4 µg/mL (≈ 12 µM) | Active | – |
